From ChEMBL document CHEMBL3352409, “Synthetic reactions with rare taccalonolides reveal the value of C-22,23 epoxidation for microtubule stabilizing potency” (J Med Chem, 2014)
Each block holds one compound with its values, some of them ahead of it. Activity calls are given as the source filed them. The calls are words filed in the database; no cut-off is given here.

Tests used:
[1] = system: HeLa; test: Antiproliferative activity against human HeLa cells up to 50 uM by SRB assay; type: functional, cell-based
Summary of the method: (§1)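 SRB assay in HeLa cells, IC50 from concentration-response; three independent experiments, each in triplicate, reported with standard deviation.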

[2] = system: HeLa; test: Antiproliferative activity against human HeLa cells by SRB assay; type: functional, cell-based; summary of the method: as §1
[3] = system: HeLa; test: Stabilization of microtubules in interphase human HeLa cells at 4 nM after 18 hrs by immunofluorescence microscopy; type: cell-based
Summary of the method: (§2)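 Interphase HeLa cells exposed to compound or EtOH vehicle for 18 h. Microtubules stained with a β-tubulin antibody and imaged by fluorescence microscopy.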

[4] = system: MDA-MB-231; test: Antitumor activity against human MDA-MB-231 cells xenografted in nu/nu mouse assessed as tumor growth inhibition at 0.25 mg/kg, ip on days 0 and 3 measured on day 7; type: functional, organism-based; parameters: dose 0.25 mg/kg
Summary of the method: (§3)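 MDA-MB-231 tumor fragments implanted bilaterally in female nu/nu mice; randomized groups of 5, dosing started at mean tumor size 134 mm3. Compound given ip at 0.25 mg/kg on days 0 and 3, from a 1.25 mg/mL EtOH stock diluted at least 1:10 in 200 µL PBS. Tumor volume and body weight recorded 2-3 times weekly; 10 tumors averaged, with standard error.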

[5] = system: Mus musculus; test: Toxicity in human MDA-MB-231 cells xenografted nu/nu mouse assessed as mortality at 0.375 mg/kg, ip on days 0 and 3 measured on day 8 to day 11; type: organism-based; parameters: dose 0.375 mg/kg, route intraperitoneal; settings: in vivo
Summary of the method: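 Female nu/nu mice with bilateral MDA-MB-231 tumor fragment implants, groups of 5. Two doses were given on days 0 and 3, starting when mean tumor size was 134 mm3. Stock in 100% EtOH (1.25 mg/mL) was diluted at least 1:10 in 200 µL PBS just before ip injection. Mice were checked daily during dosing, weighed 2-3 times weekly, and scored for lethality after the last dose.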

[6] = system: Mus musculus; test: Toxicity in human MDA-MB-231 cells xenografted nu/nu mouse assessed as weight loss at 0.25 mg/kg, ip on days 0 and 3 measured on day 7; type: organism-based; parameters: dose 0.25 mg/kg, route intraperitoneal; settings: in vivo; summary of the method: as §3
[7] = system: MDA-MB-231; test: Antitumor activity against human MDA-MB-231 cells xenografted in nu/nu mouse assessed as tumor growth inhibition at 0.25 mg/kg, ip on days 0 and 3 measured after 17 days; type: functional, organism-based; parameters: dose 0.25 mg/kg; summary of the method: as §3
[8] = system: Mus musculus; test: Toxicity in human MDA-MB-231 cells xenografted nu/nu mouse assessed as weight loss at 0.25 mg/kg, ip on days 0 and 3 measured on day 17; type: organism-based; parameters: dose 0.25 mg/kg, route intraperitoneal; settings: in vivo; summary of the method: as §3
[9] = biological target: T1, Tubulin (Sus scrofa) (UniProt P02554+P02550); test: Binding affinity to purified porcine brain tubulin at 0.7 uM by turbidimetry
Summary of the method: (§4)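 Compound added from 100× EtOH stock (1% final EtOH). Polymerization started by shift to 37 °C and followed as turbidity at OD340.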

[10] = system: MDA-MB-231; test: Antitumor activity against human MDA-MB-231 cells xenografted in nu/nu mouse assessed as tumor growth inhibition at 0.25 mg/kg, ip on days 0 and 3 measured after 1 week post final dose; type: functional, organism-based; parameters: dose 0.25 mg/kg; summary of the method: as §3
[11] = biological target: T1, Tubulin (Sus scrofa); test: Binding affinity to purified porcine brain tubulin at 6 uM by turbidimetry; summary of the method: as §4
[12] = system: Mus musculus; test: Toxicity in human MDA-MB-231 cells xenografted nu/nu mouse assessed as weight loss at 0.75 mg/kg, ip on days 0, 3 and 7 measured on day 17; type: organism-based; parameters: dose 0.75 mg/kg, route intraperitoneal; settings: in vivo
Summary of the method: (§5)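 MDA-MB-231 fragments implanted bilaterally in female nu/nu mice; groups of 5, dosing started at mean tumor size 134 mm3. Compound given ip on days 0, 3 and 7, from a 1 mg/mL EtOH stock diluted at least 1:10 in 200 µL PBS. Tumor volume and weight measured 2-3 times weekly; 10 tumors averaged, with standard error; mice sacrificed day 21.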

[13] = system: HeLa; test: Stabilization of microtubules in interphase human HeLa cells at 10 nM after 18 hrs by immunofluorescence microscopy; type: cell-based; summary of the method: as §2
[14] = system: MDA-MB-231; test: Antitumor activity against human MDA-MB-231 cells xenografted in nu/nu mouse assessed as tumor growth inhibition at 0.75 mg/kg, ip on days 0, 3 and 7 measured on day 21; type: functional, organism-based; parameters: dose 0.75 mg/kg; summary of the method: as §5
[15] = system: HeLa; test: Ratio of taccalonolide B IC50 to compound IC50 for human HeLa cells by SRB assay; type: functional
[16] = system: HeLa; test: Ratio of taccalonolide AM IC50 to compound IC50 for human HeLa cells by SRB assay; type: functional
[17] = system: HeLa; test: Ratio of taccalonolide A IC50 to compound IC50 for human HeLa cells by SRB assay; type: functional

T1 sequence (P02550 whole entry, looked up): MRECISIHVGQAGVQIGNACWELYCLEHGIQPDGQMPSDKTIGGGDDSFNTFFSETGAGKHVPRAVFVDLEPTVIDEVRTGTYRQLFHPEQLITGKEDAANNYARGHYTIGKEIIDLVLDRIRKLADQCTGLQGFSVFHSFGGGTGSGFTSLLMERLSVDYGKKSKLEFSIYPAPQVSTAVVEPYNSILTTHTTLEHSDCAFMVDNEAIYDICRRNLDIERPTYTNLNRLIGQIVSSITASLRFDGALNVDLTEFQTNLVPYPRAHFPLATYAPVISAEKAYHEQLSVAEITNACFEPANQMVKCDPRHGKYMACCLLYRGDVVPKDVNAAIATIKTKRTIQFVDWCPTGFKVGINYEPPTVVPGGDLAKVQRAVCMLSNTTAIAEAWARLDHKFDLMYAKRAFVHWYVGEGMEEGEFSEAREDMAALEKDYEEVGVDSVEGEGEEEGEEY
T1 sequence (P02554 whole entry, looked up): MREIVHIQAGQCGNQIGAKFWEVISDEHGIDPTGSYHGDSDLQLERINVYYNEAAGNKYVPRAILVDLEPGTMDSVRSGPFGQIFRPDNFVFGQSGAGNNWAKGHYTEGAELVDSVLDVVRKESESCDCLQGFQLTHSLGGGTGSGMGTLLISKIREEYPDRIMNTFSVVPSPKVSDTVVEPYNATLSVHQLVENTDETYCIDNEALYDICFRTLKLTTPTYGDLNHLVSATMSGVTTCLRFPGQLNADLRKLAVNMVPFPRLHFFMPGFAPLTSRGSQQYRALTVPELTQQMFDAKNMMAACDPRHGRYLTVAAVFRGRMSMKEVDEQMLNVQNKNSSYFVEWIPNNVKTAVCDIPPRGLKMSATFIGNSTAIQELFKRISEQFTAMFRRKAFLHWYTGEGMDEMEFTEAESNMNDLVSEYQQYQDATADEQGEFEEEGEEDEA

Structure (SMILES): CC(=O)O[C@@H]1[C@H](O)[C@H]2[C@@H]3[C@@H](O)[C@@H]4[C@H]([C@H](C)C=C5OC(=O)[C@@](C)(O)[C@@]54C)[C@@]3(C)[C@@H](OC(C)=O)[C@@H](OC(C)=O)[C@@H]2[C@]2(C)[C@@H]1C[C@@H]1O[C@@H]1[C@@H]2OC(C)=O
- Activity [1]: inactive

Structure (SMILES): CC(=O)O[C@@H]1[C@H]2[C@@H]3[C@@H](OC(C)=O)C(=O)[C@@]4(O)C[C@@H]5O[C@@H]5[C@H](OC(=O)CC(C)C)[C@]4(C)[C@H]3C[C@H](OC(C)=O)[C@]2(C)[C@H]2[C@H](C)[C@@H]3O[C@@]34OC(=O)[C@@](C)(O)[C@]4(C)[C@H]12
- Activity [3]: Active
- TGI [4]: Active
- Activity [5]: Toxic
- IC50 [2]: 0.00045 µM
- Activity [6]: 10%
- TGI [7]: Active
- Activity [8]: Non-toxic
- Activity [9]: Active
- TGI [10]: Active

Structure (SMILES): CC(=O)O[C@H]1C[C@H]2[C@H]([C@@H]3[C@@H](O)[C@@H]4[C@H]([C@H](C)[C@@H]5O[C@@]56OC(=O)[C@@](C)(O)[C@]46C)[C@]31C)[C@@H](O)C(=O)[C@H]1C[C@@H]3O[C@@H]3[C@H](O)[C@@]12C
- IC50 [2]: 0.685 µM

Structure (SMILES): CC(=O)O[C@H]1[C@H]2[C@H]([C@@H]3[C@@H](O)[C@@H]4[C@H]([C@H](C)[C@@H]5O[C@@]56OC(=O)[C@@](C)(O)[C@]46C)[C@@]3(C)[C@H]1OC(C)=O)[C@@H](O)C(=O)[C@H]1C[C@@H]3O[C@@H]3[C@H](OC(C)=O)[C@]21C
- Ratio IC50 [15]: 734

Structure (SMILES): CC(=O)O[C@H]1[C@H]2[C@@H]([C@@H](O)[C@@H](O)[C@H]3C[C@@H]4O[C@@H]4[C@H](OC(C)=O)[C@]23C)[C@@H]2[C@@H](O)[C@@H]3[C@H]([C@H](C)C=C4OC(=O)[C@@](C)(O)[C@@]43C)[C@@]2(C)[C@H]1OC(C)=O
- Activity [1]: inactive

Structure (SMILES): CC(=O)O[C@H]1C[C@H]2[C@H]([C@@H]3[C@@H](O)[C@@H]4[C@H]([C@H](C)C=C5OC(=O)[C@@](C)(O)[C@@]54C)[C@]31C)[C@@H](O)C(=O)[C@H]1C[C@@H]3O[C@@H]3[C@H](OC(=O)CC(C)C)[C@@]12C
- IC50 [2]: 0.047 µM
- Ratio IC50 [16]: 42

Structure (SMILES): CC(=O)O[C@@H]1[C@H]2[C@H]3[C@H]([C@H](OC(C)=O)[C@H](OC(C)=O)[C@]2(C)[C@H]2[C@H](C)[C@@H]4O[C@@]45OC(=O)[C@@](C)(O)[C@]5(C)[C@H]12)[C@]1(C)[C@H](C[C@@H]2O[C@@H]2[C@@H]1OC(C)=O)C(=O)[C@@H]3O
- Ratio IC50 [17]: 231

Further lines, with some results ahead:

- IC50 [2]: 0.0172 µM
Structure (SMILES): CC(=O)O[C@@H]1[C@H]2[C@H]3[C@H]([C@H](OC(C)=O)[C@H](OC(C)=O)[C@]2(C)[C@H]2[C@H](C)[C@@H]4O[C@@]45OC(=O)[C@@](C)(O)[C@]5(C)[C@H]12)[C@@]1(C)[C@@H](OC(C)=O)[C@H]2O[C@H]2C[C@]1(O)C(=O)[C@@H]3O

- IC50 [2]: 3.48 µM
Structure (SMILES): CC(=O)O[C@@H]1[C@H]2[C@@H]3C(=O)C(O)=C4C[C@@H]5O[C@@H]5[C@H](OC(C)=O)[C@]4(C)[C@H]3[C@H](OC(C)=O)[C@H](OC(C)=O)[C@]2(C)[C@@H]2[C@@H]1[C@]1(C)C(=C[C@H]2C)OC(=O)[C@@]1(C)O

- IC50 [2]: 0.00088 µM
- Activity [11]: Active
Structure (SMILES): CC(=O)O[C@H]1C[C@H]2[C@H]([C@@H]3[C@@H](O)[C@@H]4[C@H]([C@H](C)[C@@H]5O[C@@]56OC(=O)[C@@](C)(O)[C@]46C)[C@]31C)[C@@H](O)C(=O)[C@H]1C[C@@H]3O[C@@H]3[C@H](OC(=O)CC(C)C)[C@@]12C
- Activity [12]: Non-toxic
- Activity [13]: Active
- Activity [14]: inactive

- IC50 [2]: 0.0296 µM
Structure (SMILES): CC(=O)O[C@@H]1[C@H]2[C@@H]3[C@@H](OC(C)=O)C(=O)[C@@]4(O)C[C@@H]5O[C@@H]5[C@H](OC(C)=O)[C@]4(C)[C@H]3C[C@H](OC(C)=O)[C@]2(C)[C@H]2[C@H](C)[C@@H]3O[C@@]34OC(=O)[C@@](C)(O)[C@]4(C)[C@H]12

- IC50 [2]: 0.82 µM
Structure (SMILES): CC(=O)O[C@@H]1[C@H]2[C@@H]3C(=O)C(O)=C4C[C@@H]5O[C@@H]5[C@H](OC(C)=O)[C@]4(C)[C@H]3[C@H](OC(C)=O)[C@H](OC(C)=O)[C@]2(C)[C@H]2[C@H](C)[C@@H]3O[C@@]34OC(=O)[C@@](C)(O)[C@]4(C)[C@H]12

- IC50 [2]: 0.0084 µM
Structure (SMILES): CC(=O)O[C@H]1[C@H]2[C@H]([C@@H]3[C@@H](O)[C@@H]4[C@H]([C@H](C)[C@@H]5O[C@@]56OC(=O)[C@@](C)(O)[C@]46C)[C@@]3(C)[C@H]1OC(C)=O)[C@@H](O)C(=O)[C@@]1(O)C[C@@H]3O[C@@H]3[C@H](OC(C)=O)[C@]21C

- IC50 [2]: 0.0156 µM
Structure (SMILES): CC(=O)O[C@@H]1[C@H]2[C@H]3[C@H]([C@H](OC(C)=O)[C@H](OC(C)=O)[C@]2(C)[C@H]2[C@H](C)[C@@H]4O[C@@]45OC(=O)[C@@](C)(O)[C@]5(C)[C@H]12)[C@@]1(C)[C@@H](OC(C)=O)[C@H]2O[C@H]2C[C@]1(O)C(=O)[C@@H]3OC(C)=O

- IC50 [2]: 0.188 µM
Structure (SMILES): CC(=O)O[C@@H]1[C@H]2[C@@H]3[C@@H](O)C(=O)[C@H]4C[C@@H]5O[C@@H]5[C@H](OC(C)=O)[C@]4(C)[C@H]3C[C@H](OC(C)=O)[C@]2(C)[C@H]2[C@H](C)[C@@H]3O[C@@]34OC(=O)[C@@](C)(O)[C@]4(C)[C@H]12

- IC50 [2]: 0.0145 µM
Structure (SMILES): CC(=O)O[C@H]1C[C@H]2[C@H]([C@@H]3[C@@H](O)[C@@H]4[C@H]([C@H](C)[C@@H]5O[C@@]56OC(=O)[C@@](C)(O)[C@]46C)[C@]31C)[C@@H](O)C(=O)[C@H]1C[C@@H]3O[C@@H]3[C@H](OC(C)=O)[C@@]12C
